Laboratory results taken from article PMC3866226 (Molecular pharmaceutics, 2013).
Values joined by “and” are separate entries in the source; they are usually repeats but may differ in a detail not shown here. Equal entries are not always repeated. “Also recorded” adds a separate entry of the source. Bridge positions count the residues as written; N and C are the ends. Square brackets hold non-standard residues; d marks the D form. Peptide text beside a SMILES is read from it.

Assays:
[1] = system: B16/F1 melanoma-bearing C57 mice; test: Urinary metabolites by radio-HPLC; assay type: in vivo, mouse; conditions: urine at 2 h post-injection of ~3.7 MBq via tail vein
[2] = system: B16/F1 melanoma-bearing C57 mice; test: Melanoma imaging by small animal SPECT/CT; assay type: in vivo, mouse; conditions: 2 h post-injection of 7.4 MBq via tail vein
[3] = Biodistribution in B16/F1 melanoma-bearing C57 mice; assay type: in vivo, mouse; conditions: female, C57, mouse, iv, 0.037 MBq, total radioactivity
Method in brief: (§1)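 Female C57 mice bore subcutaneous right-flank tumours from 1×10^6 B16/F1 cells (~0.2 g at 10 days). Radiopeptide, 0.037 MBq in pH 7.4 saline, went in via tail vein. Groups of 4 were killed at 0.5, 2, 4 and 24 h; tumours and organs were weighed and gamma-counted. Blood was taken as 6.5% body weight. Blockade: co-injected 10 µg (6.1 nmol) unlabeled NDP-MSH, 2 h. Results as %ID/g or %ID, mean ± SD, n=4.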

[4] = system: B16/F1 melanoma-bearing C57 mice; test: as above; assay type: in vivo, mouse
Method in brief: as §1

[5] = system: B16/F1 melanoma-bearing C57 mice; test: Effect of L-lysine co-injection on renal and tumor uptake; assay type: in vivo, mouse; conditions: 2 h post-injection, 15 mg L-lysine
Method in brief: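 Groups of 4 tumour-bearing C57 mice received 0.037 MBq radiopeptide mixed with 15 mg L-lysine via injection. Mice were killed at 2 h, and tumours and organs were weighed and gamma-counted. Uptake with versus without L-lysine was compared by unpaired Student's t-test, significance p<0.05.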

[6] = system: B16/F1 melanoma cells; test: Cellular efflux; assay type: cell-based, murine; conditions: loaded 2 h at 25 °C, then 2 h of incubation in the culture medium
Method in brief: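 B16/F1 cells were seeded at 2.5×10^5/well and grown overnight at 37 °C. They were loaded with radiopeptide for 2 h at 25 °C and rinsed twice with ice-cold PBS. Release into culture medium was then monitored. At 20, 40, 60, 90 and 120 min, surface-bound and intracellular radioactivity were collected separately and gamma-counted.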

[7] = system: B16/F1 melanoma cells; test: Cellular internalization; assay type: cell-based, murine; conditions: after 20 min of incubation at 25 °C, acid wash pH 4.5, n=3
Method in brief: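 Cells at 2.5×10^5/well were grown overnight at 37 °C and washed with binding medium (MEM, 25 mM HEPES pH 7.4, 0.2% BSA, 0.3 mM 1,10-phenanthroline). They were incubated at 25 °C with ~200,000 cpm HPLC-purified radiopeptide for 20–120 min (n=3). Membrane-bound activity was stripped with 40 mM sodium acetate pH 4.5/0.9% NaCl/0.2% BSA. Cells were lysed in 1 N NaOH for 5 min; both fractions were gamma-counted.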

CC(C)[C@H](NC(=O)[C@@H]1CCCN1C(=O)[C@H](CCCNC(=N)N)NC(=O)[C@H](CS)NC(=O)[C@H](Cc1c[nH]c2ccccc12)NC(=O)[C@H](CCCNC(=N)N)NC(=O)[C@@H](Cc1ccccc1)NC(=O)[C@H](Cc1c[nH]cn1)NC(=O)[C@H](CCC(=O)O)NC(=O)[C@H](CS)NC(=O)[C@H](CS)NC(=O)[C@H](CCCCN)NC(=O)[C@@H]1CC(=O)N[C@@H](CCCNC(=N)N)C(=O)N[C@@H]([C@@H](C)O)C(=O)N[C@@H](CC(=O)O)C(=O)N[C@H](Cc2ccc(O)cc2)C(=O)N1)C(N)=O [^99mTc-RTD-Lys-(Arg^11)CCMSH, metal not drawn] (RTD[dY]DKCCEH[dF]RWCRPV-NH2; lactam N-5)
Remained intact in the urine [1]: Approximately 70%
Transformed to a more hydrophobic compound in the urine [1]: 30%
Visualization of flank B16/F1 melanoma lesions by SPECT/CT [2]: clearly visualized
tissue uptake at 0.5 h ([3]; blood): 15.9 ± 3.97 %ID/g
tissue uptake at 2 h ([3]; blood): 0.44 ± 0.13 %ID/g
tissue uptake at 4 h ([3]; blood): 0.55 ± 0.41 %ID/g
tissue uptake at 24 h ([3]; blood): 0.4 ± 0.21 %ID/g
tissue uptake at 0.5 h ([3]; bone): 1.66 ± 0.1 %ID/g
tissue uptake at 2 h ([3]; bone): 0.46 ± 0.11 %ID/g
tissue uptake at 4 h ([3]; bone): 0.39 ± 0.12 %ID/g
tissue uptake at 24 h ([3]; bone): 0.23 ± 0.09 %ID/g
tissue uptake at 0.5 h ([3]; brain): 0.14 ± 0.04 %ID/g
tissue uptake at 2 h ([3]; brain): 0.03 ± 0.01 %ID/g
tissue uptake at 4 h ([3]; brain): 0.02 ± 0.01 %ID/g
tissue uptake at 24 h ([3]; brain): 0.03 ± 0.01 %ID/g
tissue uptake at 0.5 h ([3]; heart): 1.86 ± 0.21 %ID/g
tissue uptake at 2 h ([3]; heart): 0.29 ± 0.08 %ID/g
tissue uptake at 4 h ([3]; heart): 0.19 ± 0.05 %ID/g
tissue uptake at 24 h ([3]; heart): 0.12 ± 0.02 %ID/g
tissue uptake dose at 0.5 h ([3]; intestines): 1.73 ± 0.17 %ID
tissue uptake dose at 2 h ([3]; intestines): 0.84 ± 0.2 %ID
tissue uptake dose at 4 h ([3]; intestines): 0.72 ± 0.18 %ID
tissue uptake dose at 24 h ([3]; intestines): 0.48 ± 0.13 %ID
tissue uptake at 0.5 h ([3]; kidneys): 145 ± 24.6 %ID/g
tissue uptake at 2 h ([3]; kidneys): 135 ± 23.6 %ID/g
tissue uptake at 4 h ([3]; kidneys): 106 ± 27.7 %ID/g
tissue uptake at 24 h ([3]; kidneys): 46.8 ± 14.8 %ID/g
tissue uptake at 0.5 h ([3]; liver): 2.09 ± 0.04 %ID/g
tissue uptake at 2 h ([3]; liver): 1.62 ± 0.14 %ID/g
tissue uptake at 4 h ([3]; liver): 2.01 ± 0.39 %ID/g
tissue uptake at 24 h ([3]; liver): 1.03 ± 0.1 %ID/g
tissue uptake at 0.5 h ([3]; lung): 4.27 ± 0.27 %ID/g
tissue uptake at 2 h ([3]; lung): 0.51 ± 0.37 %ID/g
tissue uptake at 4 h ([3]; lung): 0.39 ± 0.24 %ID/g
tissue uptake at 24 h ([3]; lung): 0.23 ± 0.04 %ID/g
tissue uptake at 0.5 h ([3]; muscle): 0.8 ± 0.38 %ID/g
tissue uptake at 2 h ([3]; muscle): 0.15 ± 0.05 %ID/g
tissue uptake at 4 h ([3]; muscle): 0.07 ± 0.02 %ID/g
tissue uptake at 24 h ([3]; muscle): 0.52 ± 0.1 %ID/g
tissue uptake at 0.5 h ([3]; pancreas): 0.83 ± 0.4 %ID/g
tissue uptake at 2 h ([3]; pancreas): 0.11 ± 0.04 %ID/g
tissue uptake at 4 h ([3]; pancreas): 0.09 ± 0.05 %ID/g
tissue uptake at 24 h ([3]; pancreas): 0.13 ± 0.07 %ID/g
tissue uptake at 0.5 h ([3]; skin): 3.99 ± 0.42 %ID/g
tissue uptake at 2 h ([3]; skin): 0.5 ± 0.19 %ID/g
tissue uptake at 4 h ([3]; skin): 0.27 ± 0.13 %ID/g
tissue uptake at 24 h ([3]; skin): 1.01 ± 0.31 %ID/g
tissue uptake at 0.5 h ([3]; spleen): 1.04 ± 0.33 %ID/g
tissue uptake at 2 h ([3]; spleen): 0.48 ± 0.2 %ID/g
tissue uptake at 4 h ([3]; spleen): 0.47 ± 0.18 %ID/g
tissue uptake at 24 h ([3]; spleen): 0.19 ± 0.13 %ID/g
tissue uptake at 0.5 h ([3]; stomach): 1.87 ± 0.21 %ID/g
tissue uptake at 2 h ([3]; stomach): 0.67 ± 0.16 %ID/g
tissue uptake at 4 h ([3]; stomach): 0.7 ± 0.23 %ID/g
tissue uptake at 24 h ([3]; stomach): 0.21 ± 0.04 %ID/g
tissue to tissue ratio at 2 h ([3]; tumor / blood): 42.7
tissue to tissue ratio at 4 h ([3]; tumor / blood): 25.2
tissue to tissue ratio at 24 h ([3]; tumor / blood): 14.6
tissue to tissue ratio at 0.5 h ([3]; tumor / kidneys): 0.1
tissue to tissue ratio at 2 h ([3]; tumor / kidneys): 0.14
tissue to tissue ratio at 4 h ([3]; tumor / kidneys): 0.13
tissue to tissue ratio at 24 h ([3]; tumor / kidneys): 0.12
tissue to tissue ratio at 0.5 h ([3]; tumor / lung): 3.41
tissue to tissue ratio at 2 h ([3]; tumor / lung): 36.8
tissue to tissue ratio at 4 h ([3]; tumor / lung): 35.5
tissue to tissue ratio at 24 h ([3]; tumor / lung): 25.4
tissue uptake at 0.5 h ([3]; tumor): 14.6 ± 5.31 %ID/g
tissue uptake at 2 h ([3]; tumor): 18.8 ± 5.13 %ID/g
tissue uptake at 4 h ([3]; tumor): 13.8 ± 3.1 %ID/g
tissue uptake at 24 h ([3]; tumor): 5.84 ± 0.5 %ID/g
tissue to tissue ratio at 0.5 h ([3]; tumor/liver): 6.97
tissue to tissue ratio at 2 h ([3]; tumor/liver): 11.6
tissue to tissue ratio at 4 h ([3]; tumor/liver): 6.89
tissue to tissue ratio at 24 h ([3]; tumor/liver): 5.67
tissue to tissue ratio at 0.5 h ([3]; tumor/muscle): 18.2
tissue to tissue ratio at 2 h ([3]; tumor/muscle): 125
tissue to tissue ratio at 4 h ([3]; tumor/muscle): 198
tissue to tissue ratio at 24 h ([3]; tumor/muscle): 11.2
dose excreted at 0.5 h ([3]; urine): 28.6 ± 8.85%
dose excreted at 2 h ([3]; urine): 54.8 ± 5.65%
dose excreted at 4 h ([3]; urine): 61.2 ± 5.56%
dose excreted at 24 h ([3]; urine): 82.2 ± 4.69%
Uptake ratio Tumor/Blood ([4]; 0.5 h post-injection): 0.91
Uptake ratio Tumor/Blood ([4]; 2 h post-injection, NDP blockade): 5.70
Reduction of renal uptake by L-lysine co-injection ([5]; versus without L-lysine): 55% and 40–50%
Effect of L-lysine co-injection on tumor uptake ([5]; p>0.05): didn't affect the tumor uptake; also recorded: without affecting their tumor uptake
Activity remained inside the cells (cellular efflux) [6]: 75%
Activity internalized in the cells [7]: Approximately 71%
